Assay [1] deals with T1, Sphingosine kinase 1 (Homo sapiens, UniProt Q9NYA1). Nature of the assay: Inhibition of recombinant human SphK1 using NBD-sphingosine as substrate after 2 hrs in presence of ATP by HPLC method.
Assay [2] concerns the target T2, Sphingosine kinase 2 (Homo sapiens, UniProt Q9NRA0).
T2 sequence (Q9NRA0 whole entry): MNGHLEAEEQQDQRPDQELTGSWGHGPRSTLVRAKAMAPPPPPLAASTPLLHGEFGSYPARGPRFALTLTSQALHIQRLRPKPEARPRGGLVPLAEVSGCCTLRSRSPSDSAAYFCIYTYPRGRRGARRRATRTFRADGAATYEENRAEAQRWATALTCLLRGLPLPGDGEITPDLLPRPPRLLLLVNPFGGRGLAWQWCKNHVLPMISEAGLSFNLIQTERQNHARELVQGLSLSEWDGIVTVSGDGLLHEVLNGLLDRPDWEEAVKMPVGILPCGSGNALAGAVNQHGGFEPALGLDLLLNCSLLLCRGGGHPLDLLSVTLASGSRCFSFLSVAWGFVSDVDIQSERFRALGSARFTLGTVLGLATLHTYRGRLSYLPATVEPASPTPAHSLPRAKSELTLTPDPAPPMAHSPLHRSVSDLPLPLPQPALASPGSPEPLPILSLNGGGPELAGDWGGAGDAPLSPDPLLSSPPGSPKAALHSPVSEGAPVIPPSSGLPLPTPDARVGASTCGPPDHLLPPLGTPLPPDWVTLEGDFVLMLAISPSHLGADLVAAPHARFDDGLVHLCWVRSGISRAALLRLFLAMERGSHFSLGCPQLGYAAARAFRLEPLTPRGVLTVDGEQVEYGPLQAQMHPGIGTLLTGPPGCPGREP
The assay can be described thus: Inhibition of recombinant human SphK2 using NBD-sphingosine as substrate after 2 hrs in presence of ATP by HPLC method.

In assay [3] the target is T2, Sphingosine kinase 2. The assay can be described thus: Inhibition of recombinant N-terminal GST-tagged human SphK2 (1 to 618 residues) expressed in baculovirus expression system using sphingosine as substrate after 1 hr in presence of ATP by off-chip mobility shift assay. In a few lines:
(§1)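 GST-fusion kinases purified on glutathione sepharose. Compounds in DMSO diluted fourfold into 20 mM HEPES pH 7.5, 0.01% Triton X-100, 2 mM DTT. Reaction: 1 µM sphingosine, 5 mM MgCl2, ATP 25 µM (SphK1) or 600 µM (SphK2), room temperature 1 h, n = 2. Read-out: P/(P+S) from electrophoretic peak heights. […] IC50 fitted.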

Assay [4] concerns the target T1, Sphingosine kinase 1. Nature of the assay: Inhibition of recombinant N-terminal GST-tagged human SphK1 (1 to 384 residues) expressed in baculovirus expression system using sphingosine as substrate after 1 hr in presence of ATP by off-chip mobility shift assay. In a few lines: as §1
The target in assay [5] is T1, Sphingosine kinase 1. Nature of the assay: Inhibition of human SphK1 using sphingosine as substrate after 15 to 20 mins in presence of [gamma-32P]ATP by Cerenkov counting method.
Assay [6] concerns the target T2, Sphingosine kinase 2. Nature of the assay: Inhibition of human SphK2 using sphingosine as substrate after 15 to 20 mins in presence of [gamma-32P]ATP by Cerenkov counting method.
Assay [7] deals with T1, Sphingosine kinase 1. The assay can be described thus: Inhibition of human SphK1 using sphingosine as substrate in presence of [gamma-32P]ATP.
The target of assay [8] is T3, Sphingosine kinase 2 (Mus musculus, UniProt Q9JIA7).
T3 sequence (Q9JIA7 whole entry): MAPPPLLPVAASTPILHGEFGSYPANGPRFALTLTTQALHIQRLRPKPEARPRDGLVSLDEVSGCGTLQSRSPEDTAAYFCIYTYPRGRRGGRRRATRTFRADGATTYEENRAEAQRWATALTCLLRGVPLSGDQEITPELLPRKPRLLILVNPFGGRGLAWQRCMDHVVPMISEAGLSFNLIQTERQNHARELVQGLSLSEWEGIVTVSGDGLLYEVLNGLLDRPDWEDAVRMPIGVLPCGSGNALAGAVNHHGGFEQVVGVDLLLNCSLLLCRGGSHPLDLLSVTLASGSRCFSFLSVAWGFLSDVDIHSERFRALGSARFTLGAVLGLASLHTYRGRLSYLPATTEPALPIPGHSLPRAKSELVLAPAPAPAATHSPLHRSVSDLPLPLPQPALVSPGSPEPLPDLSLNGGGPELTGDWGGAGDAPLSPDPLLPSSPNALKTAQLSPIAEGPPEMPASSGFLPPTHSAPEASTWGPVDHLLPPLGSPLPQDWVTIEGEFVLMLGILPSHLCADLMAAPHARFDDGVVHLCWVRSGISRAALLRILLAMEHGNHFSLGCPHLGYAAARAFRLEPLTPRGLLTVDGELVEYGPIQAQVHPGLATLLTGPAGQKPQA
The assay can be described thus: Inhibition of recombinant mouse SphK2 expressed in baculovirus infected sf9 cells using D-erythro-sphingosine as substrate in presence of [gamma-33P]ATP by scintillation counting method.

The target in assay [9] is T1, Sphingosine kinase 1. The assay can be described thus: Inhibition of recombinant human SphK1 expressed in baculovirus infected sf9 cells using D-erythro-sphingosine as substrate in presence of [gamma-33P]ATP by scintillation counting method.

Molecules are shown by their SMILES.

T1 sequence (Q9NYA1 whole entry): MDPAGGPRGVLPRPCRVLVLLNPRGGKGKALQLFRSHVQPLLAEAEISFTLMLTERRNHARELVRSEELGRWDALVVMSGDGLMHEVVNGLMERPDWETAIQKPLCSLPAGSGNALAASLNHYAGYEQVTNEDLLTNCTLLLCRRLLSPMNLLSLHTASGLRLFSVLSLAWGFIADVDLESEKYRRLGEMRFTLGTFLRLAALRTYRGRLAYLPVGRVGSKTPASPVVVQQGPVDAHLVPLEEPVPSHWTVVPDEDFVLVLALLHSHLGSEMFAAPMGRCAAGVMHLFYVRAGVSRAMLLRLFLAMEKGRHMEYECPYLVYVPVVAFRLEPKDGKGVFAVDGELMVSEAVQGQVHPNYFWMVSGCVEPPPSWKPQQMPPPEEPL

For the compound `CC(=O)N(C1=C(Cl)C(=O)c2ccccc2C1=O)C1CCCCC1`, the IC50 (as a rule, the concentration that inhibits the measured activity by half) in assay [1] is 2000 nM; in [2] it was greater than 100000 nM.
As for `CCCCCCCCCCCCCC[C@@H]1OC[C@@H](N)[C@@H]1O`, the IC50 fell in the range of 600 to 740 nM in [3] and 820 to 1100 nM in assay [4].
`CCCCCCCCc1ccc(CC[C@@](N)(CO)COC)cc1`: the IC50 in assay [5] is greater than 50000 nM; in assay [6], 27000 nM.
On to `CCCCOc1ccc(CC/C=C2\SC(=O)N(CCN)C2=O)cc1`, for which, in assay [7], the IC50 was greater than 10000 nM.
On to `CCCCCCCCCCCCc1ccc(-c2noc(C3(C(=N)N)CC3)n2)cc1`, for which the Ki (usually a measure of affinity in units of concentration, obtained from inhibition or displacement) in assay [8] was determined as 14100 nM; in assay [9], 40 nM.
On to `CCCCCCCCCCCCc1ccc(CC[C@@H]2OC[C@@H](N)[C@@H]2O)cc1`, for which the figures for the IC50 in assay [3] and in [4] were 21000 nM and 880 nM, respectively.
For the compound `CCCCCCCCc1cccc(CC[C@@H]2OC[C@@H](N)[C@@H]2O)c1`, the values for the IC50 in assay [3] and in assay [4] were 2100 nM and 16000 nM, respectively.
The corresponding values for `CC(C)COCCCCCCCCCCC[C@@H]1OC[C@@H](N)[C@@H]1O` are 840 nM and 710 nM.
With `CCCCCCc1ccc(CC[C@@H]2OC[C@@H](N)[C@@H]2O)cc1`, the IC50 in assay [3] was 8300 nM; in [4], greater than 30000 nM.
Turning to `N[C@@H]1CO[C@@H](CCCCCCCCCCOCC2CCCCC2)[C@H]1O`, the half-maximal inhibitory concentration (IC50) was 240 nM in assay [3] and 220 nM in [4].
The corresponding values for `N[C@@H]1CO[C@@H](CCCCCCCCCCCOCC2CCCCC2)[C@H]1O` are 780 nM and 380 nM.
For `CCCCCCCCCOCCCC[C@@H]1OC[C@@H](N)[C@@H]1O`, the IC50 in assay [3] and in assay [4] was greater than 30000 nM throughout.
Regarding `CCCCCCCc1cccc(CC[C@@H]2OC[C@@H](N)[C@@H]2O)c1`, the IC50 in assay [3] was 2200 nM; in assay [4], greater than 30000 nM.
Take `CCCCCCCCCCCCCC[C@@H]1OC[C@@H](NC(=N)N)[C@@H]1O`: the IC50 came to 1900 nM in assay [3] and 1100 nM in assay [4].
For the compound `CCCCCCCCCCc1ccc(CC[C@@H]2OC[C@@H](N)[C@@H]2O)cc1`, the IC50 came out at 670 nM in assay [3] and 420 nM in [4].
Regarding `CCCCCCCCCCCCCC[C@@H]1OC[C@@H](NC(C)=O)[C@@H]1O`, the IC50 in [3] and in [4] was greater than 30000 nM throughout.
In the case of `CCCCCCCCCCCCCCc1ccc(CC[C@@H]2OC[C@@H](N)[C@@H]2O)cc1`, the IC50 in assay [3] and in [4] was greater than 30000 nM each time.
As to `CCCCCCCCCc1cccc(CC[C@@H]2OC[C@@H](N)[C@@H]2O)c1`, the figures for the IC50 in assay [3] and in assay [4] were 1700 nM and 12000 nM, respectively.
Take `N[C@@H]1CO[C@@H](CCCCCCCCOCC2CCCCC2)[C@H]1O`: the IC50 came out at 1300 nM in assay [3] and 2800 nM in [4].
In the case of `CCCCCCCCCCCCCC[C@@H]1OC[C@@H](NC(C)=N)[C@@H]1O`, the IC50 in assay [3] amounted to 9400 nM; in assay [4] it was 3100 nM.
Consider `CCCCCCCCc1ccc(CC[C@@H]2OC[C@@H](N)[C@@H]2O)cc1`, for which the IC50 in assay [3] amounted to 560 nM; in assay [4], 1400 nM.
For `N[C@@H]1CO[C@@H](CCCCCCCCCOCC2CCCCC2)[C@H]1O`, the IC50 in assay [3] is 460 nM; in assay [4], 670 nM.
The corresponding values for `CCCCCCCOCCCCCC[C@@H]1OC[C@@H](N)[C@@H]1O` are 3900 nM and 9600 nM.
As to `CCCCCCCCc1ccccc1CC[C@@H]1OC[C@@H](N)[C@@H]1O`, the IC50 in assay [3] and in assay [4] was greater than 30000 nM each time.
In the case of `CCCCCCCCCCCCCC[C@@H]1OC[C@@H](N)[C@@H]1OC`, the values for the IC50 in assay [3] and in assay [4] were greater than 30000 nM and 4000 nM, respectively.
Consider `O=C(NCc1ccncc1)C12CC3CC(C1)CC(c1ccc(Cl)cc1)(C3)C2` [ABC-294640], for which the IC50 is greater than 100000 nM in assay [1] and 60000 nM in [2].

These data come from ChEMBL document CHEMBL4033636, “Identification of selective inhibitors of sphingosine kinases 1 and 2 through a structure-activity relationship study of 4-epi-jaspine B” (Bioorg Med Chem, 2017).
